Publication PMC4697833 (Bioorganic & medicinal chemistry, 2015)
Where two headings read alike, the source gives them in different places. One block for each compound: values may come before it.

Tests used:
[1] = system: NCI/ADR-RES (ovarian cancer; adriamycin-resistant); conditions: read-out: IC50 NCI/ADR-RES, previously reported; cited from earlier work
total BM = conditions: cited from earlier work
Measured LogD7.4 = format: physicochemical; conditions: pH 7.4
Outline: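 LogD at pH 7.4 was determined experimentally by liquid-liquid distribution chromatography, run by a contract analytical lab. Each value is the average of two measurements. The assay's measurable range is 1–5 log units.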

TEX cells [2] = experiment: Methylcellulose clonal growth assay with TEX cells; format: cell-based, human; conditions: 11 d growth on methylcellulose
Outline: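 TEX cells were suspended in methylcellulose medium with penicillin (100 I.U./mL) and streptomycin (100 µg/mL) at a final 1.2 × 10⁴ cells/mL, i.e. 6,000 cells/well. Test compound, diluted in TEX medium, or DMSO (0.05%, control) was added. Cells were plated as technical triplicates and grown 11 d at 37 °C, 5% CO₂. Two people counted colonies independently at 10X. Values are the mean of 3 biological replicates ± S.D., with unpaired t-tests against DMSO.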

[3] = mice, oral dosing 40 mg/kg; cited from earlier work
[4] = system: murine AML cell line B117P; experiment: Murine cytotoxicity assay, B117P; format: cell-based; conditions: Mus musculus, read-out: Growth inhibitory activity (IC50) B117P
Outline: (§1)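 Murine AML lines were used: B117P and B140P from BXH-2 mice, which develop leukemia from an endogenous murine leukemia virus, and their counterparts B117H and B140H. Cells per well were 25,000 (B117P), 28,000 (B117H), 36,000 (B140P) and 44,000 (B140H) in 96-well format. IC50 values are mean ± S.D. from biological triplicate.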

[5] = system: MCF-7 (breast adenocarcinoma); experiment: Alamar blue cytotoxicity assay, MCF-7; format: cell-based, human
Outline: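 MCF-7 cells were grown in MEM with 10% FBS, bovine insulin 0.01 mg/mL, penicillin and streptomycin at 37 °C in 5% CO₂. They were detached with trypsin-EDTA or TrypLE and seeded at 5,000 cells/well 24 h before dosing. Readout was Alamar blue reduction. IC50 is mean ± S.D. from n ≥ 3 biological replicates.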

[6] = system: CCRF-CEM (acute lymphoblastic leukemia); experiment: Alamar blue cytotoxicity assay, CCRF-CEM; format: cell-based, human; conditions: read-out: Growth inhibitory activity (IC50) CCRF-CEM
Outline: (§2)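 Suspension cells (CCRF-CEM; TEX in IMDM with L-glutamine, 15% FBS, SCF 20 ng/mL, IL-3 2 ng/mL, penicillin/streptomycin) were seeded at 10,000 cells/well 24 h before compound addition. Cultures were kept at 37 °C in humidified 5% CO₂. Viability was read with Alamar blue. IC50 is mean ± S.D. of n ≥ 3 biological replicates.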

[7] = system: murine AML cell line B117H (cytarabine-resistant); experiment: Murine cytotoxicity assay, B117H; format: cell-based; conditions: Mus musculus, read-out: Growth inhibitory activity (IC50) B117H
Outline: as §1

[8] = system: murine AML cell line B140H (cytarabine-resistant); experiment: Murine cytotoxicity assay, B140H; format: cell-based; conditions: Mus musculus, read-out: Growth inhibitory activity (IC50) B140H
Outline: as §1

CD34+CD38− BM cells [9] = experiment: Flow cytometry viability of CD34+CD38− bone marrow cells; format: cell-based, human; conditions: 25 µM, 12 h
Outline: (§3)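 Cells were plated at 1 × 10⁶ cells/mL with test compound (25 µM) or doxorubicin (0.5 µM) for 12 h (final DMSO 0.03%). Staining was CD34/CD38, then Annexin V/7-AAD, with over 5 × 10⁴ events. Viability is the unstained fraction, mean ± S.D. of n ≥ 3; unpaired t-tests.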

CD34+CD38− TEX cells = experiment: Flow cytometry viability of CD34+CD38− TEX cells; format: cell-based; conditions: Homo sapiens, 12 h, read-out: cell viability of CD34+CD38− TEX cells
Outline: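 TEX cells at 1 × 10⁶ cells/mL were dosed for 12 h at 37 °C, 20% O₂, 5% CO₂ (final DMSO 0.03% v/v). Test compound was given at 25, 15 or 2.5 µM; the doxorubicin reference at 2.5, 0.5 or 0.05 µM. Cells were stained for CD34/CD38 (10 min, 4 °C), then Annexin V-FITC/7-AAD (10 min, RT, dark). Over 5 × 10⁴ events were collected. Viable cells were double-negative. Values are mean ± S.D. of 3–5 biological replicates; unpaired t-test versus untreated.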

TEX cells [10] = experiment: Alamar blue cytotoxicity assay, TEX; format: cell-based, human; conditions: Homo sapiens, 48 h, read-out: Growth inhibitory activity (IC50) TEX
Outline: as §2

[11] = system: murine AML cell line B140P; experiment: Murine cytotoxicity assay, B140P; format: cell-based; conditions: Mus musculus, read-out: Growth inhibitory activity (IC50) B140P
Outline: as §1

TEX cells [12] = experiment: Intracellular ROS induction; format: cell-based, human; conditions: 100 µM, 30 min
Outline: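 TEX cells were seeded at 5 × 10⁵ cells/mL and incubated overnight at 37 °C, 5% CO₂. They were then exposed to test compound at 25 or 100 µM, with H₂O₂ 100 µM as positive control. CellROX Green (5 µM final) was added at once, followed by 30 min at 37 °C. Cells were washed twice in FACS buffer and 5 × 10⁴ events recorded. Median fluorescence was normalized to untreated control. Runs were in quadruplicate (H₂O₂ triplicate); mean ± S.D.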

[13] = system: total bone marrow cell population; experiment: Flow cytometry viability of total bone marrow cells; format: cell-based, human; conditions: 25 µM, 12 h
Outline: as §3

[14] = mouse plasma; cited from earlier work
CD34+CD38− BM cells [15] = conditions: 5 µM for 18 hrs; cited from earlier work
[16] = cited from earlier work
[17] = canine, oral dosing 100 mg/kg; cited from earlier work
[18] = system: NCI/ADR-RES (ovarian cancer; adriamycin-resistant); experiment: Alamar blue cytotoxicity assay, NCI/ADR-RES; format: cell-based, human; conditions: read-out: Growth inhibitory activity (IC50) NCI/ADR-RES; mean ± S.D.
Outline: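 Adherent NCI/ADR-RES cells were seeded at 5,000 cells/well 24 h prior to compound treatment and kept at 37 °C, 5% CO₂. Growth was measured by Alamar blue. IC50 values are mean ± S.D. over n ≥ 3 biological replicates.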

[19] = system: HL-60 (acute promyelocytic leukemia); experiment: Alamar blue cytotoxicity assay, HL-60; format: cell-based, human; conditions: read-out: Growth inhibitory activity (IC50) HL-60; mean ± S.D.
mice = conditions: continuous oral dosing 100 mg/kg daily for over four weeks; cited from earlier work
DU-145 (prostate cancer) = experiment: Alamar blue cytotoxicity assay, DU-145; format: cell-based, human; conditions: read-out: Growth inhibitory activity (IC50) DU-145; mean ± S.D.
[20] = mice, oral dosing 100 mg/kg; cited from earlier work
[21] = system: U-87 MG (glioblastoma multiforme); experiment: Alamar blue cytotoxicity assay, U-87 MG; format: cell-based, human; conditions: read-out: Growth inhibitory activity (IC50) U-87 MG; mean ± S.D.
[22] = system: GBM6 (glioblastoma multiforme); experiment: Alamar blue cytotoxicity assay, GBM6; format: cell-based, human; conditions: read-out: Growth inhibitory activity (IC50) GBM6; mean ± S.D.
[23] = read-out: Growth inhibitory activity (IC50) MCF-7, mean ± S.D.

Compound: Nc1ccn([C@@H]2O[C@H](CO)[C@@H](O)C2(F)F)c(=O)n1 [gemcitabine]
IC50 [1]: > 500 µM

chromatographic logD (Measured LogD7.4): 1.79
Compound: C=C1C(=O)O[C@H]2[C@H]1CC/C(C)=C/CC[C@@]1(C)O[C@@H]21 [PTL, Parthenolide]
toxicity to total BM (total BM; 5 µM for 18 hrs): non-toxic
overall BM toxicity (total BM; 7.5 µM for 18 hrs): some overall BM toxicity
Colonies (mean number ± S.D.) (TEX cells [2]; 2.5 µM): 2.6 ± 2.7
concentration in serum [3]: approximately 200 nM
IC50 [4]: 1100 ± 200 nM
IC50 ([5]; Homo sapiens, MCF7, read-out: Growth inhibitory activity (IC50) MCF-7): 9.7 ± 2.8 µM
IC50 ([6]; Homo sapiens, CCRF-CEM): 4700 ± 1600 nM
IC50 [7]: 4.7 ± 1.6 µM
IC50 [8]: 3.4 ± 1.1 µM
toxicity to primitive CD34+CD38− BM cells (CD34+CD38− BM cells [9]): no significant toxicity
viability at 25 µM (CD34+CD38− TEX cells): 1 to 10%
IC50 (TEX cells [10]): 2800 ± 200 nM
IC50 [11]: 5.8 ± 2.3 µM
induction of intracellular ROS (MFI normalized to untreated control) (TEX cells [12]): 1.6 fold
reduction in total BM viability [13]: 48%
plasma half-life t1/2 [14]: 1.6 h
toxicity to CD34+CD38− BM cells (CD34+CD38− BM cells [15]): non-toxic

Compound: C/C1=C\CC[C@@]2(C)O[C@@H]2[C@H]2OC(=O)[C@@H](CN(C)C)[C@@H]2CC1.O=C(O)/C=C/C(=O)O [DMAPT, dimethylamino-parthenolide fumarate]
increase of water solubility versus PTL [16]: ~ 1000 fold
IC50 [5, 23]: 10.4 ± 1.2 µM
IC50 ([6]; mean ± S.D.): 1900 ± 400 nM
Cmax [17]: 61 µM
IC50 [18]: 12.3 ± 2.7 µM
IC50 [19]: 7.1 ± 0.4 µM
toxicity to mice (mice): no measurable toxicity
IC50 (DU-145 (prostate cancer)): 8.4 ± 4.5 µM
Cmax [20]: 25 µM

LogD7.4 (Measured LogD7.4; average of two measurements): 2.00
Compound: C=C1C(=O)OC2C1CCC(C)=CCCC1(C)OC21 (stereo not drawn) [Compound 2, cis-PTL]
IC50 [21]: 9.1 ± 4.4 µM
IC50 [5, 23]: 7.5 ± 0.8 µM
IC50 ([6]; mean ± S.D.): 2200 ± 1000 nM
IC50 [18]: 9.4 ± 2.1 µM
IC50 [19]: 8 ± 1.1 µM
IC50 [22]: 3.3 ± 0.8 µM
IC50 (DU-145 (prostate cancer)): 6 ± 4.2 µM

Compound: Nc1ccn([C@@H]2O[C@H](CO)[C@@H](O)[C@@H]2O)c(=O)n1 [AraC, cytarabine]
Colonies (mean number ± S.D.) (TEX cells [2]; 0.1 µM): 2.6 ± 1.0
